In ChEMBL document CHEMBL4680237, “In situ click chemistry-based rapid discovery of novel HIV-1 NNRTIs by exploiting the hydrophobic channel and tolerant regions of NNIBP” (Eur J Med Chem, 2020):

Experiments:
[1] = target: Human immunodeficiency virus type 1 reverse transcriptase (Human immunodeficiency virus 1) (UniProt Q72547); assay: Inhibition of HIV-1 reverse transcriptase assessed as reduction in biotin-dUTP incorporation in to cDNA chain at 0.267 uM in presence of DIG-dUTP, biotin-dUTP and dTTP measured after 1 hr by ELISA relative to control
Procedure, shortened: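 ELISA for HIV-1 RT: enzyme with reconstituted template, DIG-dUTP, biotin-dUTP and dTTP in buffer ± inhibitor, 1 h at 37°C. Product captured on streptavidin-coated plate 2 h at 37°C, then anti-DIG-POD 1 h at 37°C, ABTS substrate, OD405. % inhibition calculated from OD with/without inhibitor and without RT.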

[2] = Selectivity index, ratio of CC50 for cytotoxicity against human MT4 cells to EC50 for antiviral activity against HIV1 RES056 infected in human MT4 cells; assay type: toxicity, cell-based; conditions: read-out: Ratio CC50/EC50
Procedure, shortened: (§1)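 SI computed as CC50 in mock-infected MT-4 cells divided by EC50 against the given HIV-1 strain, both from the 5-day MTT assay.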

[3] = Cytotoxicity against human MT4 cells assessed as reduction in cell viability after 5 days by MTT assay; assay type: cell-based; conditions: time 5 day
Procedure, shortened: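 Mock-infected MT-4 cells (6×10^5 cells/mL) were run in parallel with serial 5-fold compound dilutions in triplicate wells. After 5 days, viability was read by MTT (540/690 nm) as the median of three wells. CC50 is the concentration reducing OD540 of the mock-infected control by 50%.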

[4] = system: Human immunodeficiency virus 1; assay: Antiviral activity against HIV1 RES056 infected in human MT4 cells assessed as reduction in virus-induced cell death incubated for 5 days by MTT assay; assay type: functional, organism-based; conditions: Human immunodeficiency virus 1, RES056, MT4, 120 h
Procedure, shortened: (§2)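 MT-4 cells (6×10^5 cells/mL) infected with HIV-1 at 100-300 CCID50; serial 5-fold compound dilutions added at infection, triplicate wells. After 5 days, viability was read by MTT at 540 and 690 nm, using the median absorbance of three wells.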

[5] = Selectivity index, ratio of CC50 for cytotoxicity against human MT4 cells to EC50 for antiviral activity against HIV1 3B infected in human MT4 cells; assay type: toxicity, cell-based; conditions: read-out: Ratio CC50/EC50; procedure, shortened: as §1
[6] = system: Human immunodeficiency virus 1; assay: Antiviral activity against HIV1 3B infected in human MT4 cells assessed as reduction in virus-induced cell death incubated for 5 days by MTT assay; assay type: functional, organism-based; conditions: Human immunodeficiency virus 1, 3B, MT4, 120 h
Procedure, shortened: as §2, with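 “three wells. EC50 is the concentration giving 50% protection against virus cytopathic effect.” for “three wells.”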

Row | Compound | inhibition [1] | selectivity ratio [2] | CC50 at 120 h [3] | EC50 [4] | selectivity ratio [5] | EC50 [6]
1 | Cc1cc(C#N)cc(C)c1Oc1nc(NC2CCN(C(=O)c3cn(CC(=O)Nc4ccccc4)nn3)CC2)nc2ccsc12 | 80.2% | – | – | – | – | –
2 | Cc1cc(C#N)cc(C)c1Oc1nc(NCCc2cn(CC(=O)N3CCOCC3)nn2)nc2ccsc12 | 86.7% | – | – | – | – | –
3 | Cc1cc(C#N)cc(C)c1Oc1nc(NCCc2cn(Cc3ccccc3Cl)nn2)nc2ccsc12 | 75.6% | – | – | – | – | –
4 | Cc1cc(C#N)cc(C)c1Oc1nc(NCCc2cn(Cc3ccc(C(N)=O)cc3)nn2)nc2ccsc12 | 71.1% | – | – | – | – | –
5 | Cc1cc(C#N)cc(C)c1Oc1nc(NC2CCN(Cc3cn(Cc4ccc(S(N)(=O)=O)cc4)nn3)CC2)nc2ccsc12 | 42% | 31 | 20700 nM | 670 nM | 3880 | 5.35 nM
6 | Cc1cc(C#N)cc(C)c1Oc1nc(NC2CCN(Cc3ccc(S(N)(=O)=O)cc3)CC2)nc2ccsc12 | 44% | > 7420 | > 227000 nM | 30.6 nM | > 159000 | –
7 | Cc1cc(-c2cn(Cc3ccc(Cl)cc3)nn2)cc(C)c1Oc1nc(NC2CCN(Cc3ccc(S(N)(=O)=O)cc3)CC2)nc2ccsc12 | 70.8% | < 1 | 3390 nM | > 3400 nM | 108 | 31.3 nM
8 | Cc1cc(C#N)cc(C)c1Oc1nc(NC2CCN(Cc3cn(Cc4ccccc4C#N)nn3)CC2)nc2ccsc12 | 50.3% | 6 | 16200 nM | 2910 nM | 2440 | 6.64 nM
9 | Cc1cc(C#N)cc(C)c1Oc1nc(NC2CCN(C(=O)c3cn(CC(=O)N4CCOCC4)nn3)CC2)nc2ccsc12 | 71.8% | – | – | – | – | –
10 | Cc1ccc(Cn2cc(CN3CCC(Nc4nc(Oc5c(C)cc(C#N)cc5C)c5sccc5n4)CC3)nn2)cc1 | 46.1% | < 1 | 4720 nM | > 4720 nM | 650 | 7.26 nM
11 | Cc1ccccc1Cn1cc(CN2CCC(Nc3nc(Oc4c(C)cc(C#N)cc4C)c4sccc4n3)CC2)nn1 | 44.8% | – | – | – | – | –
12 | Cc1cc(C#N)cc(C)c1Oc1nc(Nc2ccc(C#N)cc2)nc(N)c1Br [ETRAVIRINE] | 32.7% | > 101 | > 4590 nM | – | > 889 | 5.1 nM
13 | Cc1ccnc2c1NC(=O)c1cccnc1N2C1CC1 [NEVIRAPINE] | – | – | > 9510 nM | > 9510 nM | > 58 | 163 nM
14 | Cc1cc(C#N)cc(C)c1Oc1nc(NC2CCN(Cc3cn(Cc4ccccc4[N+](=O)[O-])nn3)CC2)nc2ccsc12 | 51.9% | 7 | 7660 nM | 1170 nM | 1250 | 6.12 nM
15 | Cc1cccc(Cn2cc(CCNc3nc(Oc4c(C)cc(C#N)cc4C)c4sccc4n3)nn2)c1 | 91.8% | – | – | – | – | –
16 | Cc1cc(C#N)cc(C)c1Oc1nc(NC2CCN(Cc3cn(CC(=O)N4CCOCC4)nn3)CC2)nc2ccsc12 | 69.7% | > 48 | > 212000 nM | 4460 nM | > 48500 | 4.38 nM
17 | Cc1cc(-c2cn(CC(=O)N3CCCC3)nn2)cc(C)c1Oc1nc(NC2CCN(Cc3ccc(S(N)(=O)=O)cc3)CC2)nc2ccsc12 | 74% | 3 | 17600 nM | 6050 nM | 682 | 25.8 nM
18 | Cc1cc(-c2cn(CCc3ccsc3)nn2)cc(C)c1Oc1nc(NC2CCN(Cc3ccc(S(N)(=O)=O)cc3)CC2)nc2ccsc12 | 72.5% | 1.88 | 11700 nM | 6190 nM | 552 | 21.1 nM
19 | Cc1ccccc1Cn1cc(C(=O)N2CCC(Nc3nc(Oc4c(C)cc(C#N)cc4C)c4sccc4n3)CC2)nn1 | 75.8% | – | – | – | – | –
20 | Cc1cc(C#N)cc(C)c1Oc1nc(NC2CCN(Cc3cn(Cc4ccc(C#N)cc4)nn3)CC2)nc2ccsc12 | – | 6 | 110000 nM | 18100 nM | 525 | 209 nM
21 | Cc1cc(C#N)cc(C)c1Oc1nc(NCCc2cn(Cc3ccc(S(N)(=O)=O)cc3)nn2)nc2ccsc12 | 72.4% | – | – | – | – | –
22 | Cc1cc(C#N)cc(C)c1Oc1nc(NC2CCN(Cc3cn([C@H]4C[C@H](n5cc(C)c(=O)[nH]c5=O)O[C@@H]4CO)nn3)CC2)nc2ccsc12 | 57.1% | 14 | 149000 nM | 10600 nM | 1800 | 82.9 nM
23 | Cc1cc(C#N)cc(C)c1Oc1nc(NC2CCN(Cc3cn(Cc4ccc(C(N)=O)cc4)nn3)CC2)nc2ccsc12 | 66.6% | > 437 | > 210000 nM | 481 nM | > 64100 | 3.28 nM
24 | Cc1cc(C#N)cc(C)c1Oc1nc(NCCc2cn(Cc3ccccc3[N+](=O)[O-])nn2)nc2ccsc12 | 89.1% | – | – | – | – | –
25 | Cc1cc(C#N)cc(C)c1Oc1nc(NC2CCN(Cc3cn(CC(=O)Nc4ccc(S(C)(=O)=O)cc4)nn3)CC2)nc2ccsc12 | 60.1% | 10 | 19800 nM | 1990 nM | 2970 | 6.66 nM
26 | O=C1Nc2ccc(Cl)cc2[C@@](C#CC2CC2)(C(F)(F)F)O1 [EFAVIRENZ] | – | – | > 6380 nM | – | – | 4.7 nM
